{"data": "Measurements collected from several papers", "note": "Lines come from different studies, so protocols differ."}
{"SMILES": "CCc1ccc(Cc2cc([C@@H]3O[C@H](CO)[C@@H](O)[C@H](O)[C@H]3O)cc3c2CCC3)cc1", "test system": "male C57BL/6 mouse, plasma", "conditions": "oral, 1 mg/kg", "quantity": "bioavailability", "value": "89%"}
{"SMILES": "C[C@]1(c2nc3c(C(N)=O)cccc3[nH]2)CCCN1", "test system": "male rhesus monkey, plasma", "conditions": "oral, 5 mg/kg, single dose", "quantity": "Vd/F", "value": "38 L/kg"}
{"SMILES": "N[C@@H](CSSC[C@H](N)C(=O)O)C(=O)O", "test system": "Kunming mouse, plasma", "conditions": "oral, 100 mg/kg", "quantity": "bioavailability", "value": "25.6%"}
{"SMILES": "O=C(ON1C(=O)CCC1=O)N1CCC(CNS(=O)(=O)c2ccc(Cl)cc2)CC1", "assay": "chemical stability, HPLC", "test system": "aqueous buffer", "conditions": "167 µM, pH 7.4", "quantity": "half-life", "value": "1.21 h"}
{"SMILES": "Cc1cccc(C(=O)n2ncc(=O)c3ccccc32)c1", "assay": "chemical stability", "test system": "aqueous buffer", "conditions": "pH 7.3", "quantity": "half-life", "value": "1.9 h"}
{"SMILES": "CC[C@H](C)[C@@H]1NC(=O)[C@@](C)(NC(=O)[C@H](CCCNC(=N)N)NC(=O)[C@H](CC(C)C)NC(=O)[C@@H](NC(=O)[C@H](CCC(N)=O)NC(=O)[C@H](CC(C)C)NC(C)=O)[C@@H](C)O)CCCC=CCCC[C@@](C)(C(=O)N[C@@H](CC(C)C)C(=O)N[C@@H](Cc2ccc3ccccc3c2)C(N)=O)NC(=O)[C@H](CCCNC(=N)N)NC(=O)[C@H](CCC(N)=O)NC1=O", "test system": "male BALB/c mouse, plasma", "conditions": "subcutaneous, 10 mg/kg", "quantity": "AUC(0-inf)", "value": "146 µg·h/mL"}
{"SMILES": "Cc1cccc(C(=O)n2nc(Cl)c(=O)c3ccccc32)c1", "assay": "chemical stability", "test system": "aqueous buffer", "conditions": "pH 7.3", "quantity": "half-life", "value": "0.642 h"}
{"SMILES": "O=C(N1CCC(CNS(=O)(=O)c2ccc(Cl)cc2)CC1)n1cncn1", "assay": "chemical stability, HPLC", "test system": "aqueous buffer", "conditions": "167 µM, pH 7.4", "quantity": "half-life", "value": "0.993 h"}
